We go through one compound from publication PMC6177519 (Clinical and Experimental Gastroenterology, 2018).

What is called Tmax is the time at which the peak concentration occurs.

The conditions of data set [1]: human, plasma, 60 mg.
For data set [2] the following is noted: dual delayed-release formulation; cited from earlier work.
Another data set is described as follows: Safety evaluation. The data set is classed as in vivo, healthy adults. To be noted: for Participants with any TEAEs: 60 mg. The gist of the method:
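3-period crossover; single 60 mg test compound, fasted ≥10 h pre and 4 h post, as granules in 20 mL water via 16 French NG tube or oral syringe, or intact capsule with 240 mL water; ≥5-day washout. TEAE: onset/worsening from first dose to 30 days after last; MedDRA 15.0; phone follow-up 5–10 days post final dose; all dosed subjects.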

Structures are written as SMILES. “And” between values parts separate entries of the source, which are not always exact repeats. Equal entries are not always repeated. Where two headings read alike, the source gives them in different places.

For `Cc1c(OCC(F)(F)F)ccnc1C[S@@+]([O-])c1nc2ccccc2[nH]1` [Dexlansoprazole, dexlansoprazole], the Tmax in data set [1] (oral) is ~5 h; in data set [1] (po) it was ~5.5 h. Moreover, the “Time of first release of dexlansoprazole after dosing” value in data set [2] was 1 to 2 h. Besides, the “Time of second release of dexlansoprazole after dosing” value in data set [2] is 4 to 5 h. In addition, the Tolerability entry in the data set “Safety evaluation” (60 mg capsule, single doses, all administration routes) is reported as “well tolerated”. The “Participants with any TEAEs” value was 12 (23.1%) n (%) and 12 (23.1) n (%) in “Safety evaluation” (oral intact capsule, N=52); 10 (16.7%) n (%) and 10 (16.7) n (%) in “Safety evaluation” (oral syringe administration, N=60).
